Assay outcomes: PubChem BioAssay, Johns Hopkins Ion Channel Center
TRPC4 agonist = activators of mouse TRPC4 channel, primary screen, Fluo4 calcium, HEK293 TRPC4beta/mu-opioid cells; Short transient receptor potential channel 4 (Mus musculus), Q9QUQ5; Fluo4 calcium fluorescence; hits give high values; B-score at 10 µM; hit rate 0.49% among 310,000; AID 2237, 2010;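 active = B-score above 5 SD of library B-scores, and initial fluorescence ratio not above library mean plus 5 SD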;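 note: positive B-score marks a calcium rise read as TRPC4 activation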
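system = HEK293 cells stably co-expressing mouse TRPC4beta and mu-opioid receptor | schedule = Fluo4 dye loading 45 min at room temperature, 110 s recording | measure = B-scored integrated calcium fluorescence ratio | signal = Fluo4 calcium-sensitive dye fluorescence, kinetic, 1 Hz baseline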
TRPC4 block = inhibitors of mouse TRPC4 channel, primary screen, Fluo4 calcium, HEK293 TRPC4beta/mu-opioid cells | Short transient receptor potential channel 4 (Mus musculus), Q9QUQ5 | DAMGO-evoked Fluo4 calcium flux; hits give low values | B-score at 10 µM | hit rate 0.39% among 300,000;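 active = B-score over 3 SD under the library average, no early fluorescence shift, positive overall ratio signal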
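Assay system: TRPC4beta/mu-opioid receptor HEK293 cell line; compound dosing: single concentration per test compound; detection: Fluo4 Ca2+ flux fluorescence; evaluation: per-well B score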
TRPC4 PAM = positive allosteric modulators of TRPC4, primary screen, cell-based, mouse TRPC4beta, HEK293 mu-opioid, Fluo-4 calcium | Short transient receptor potential channel 4 (Mus musculus), Q9QUQ5 | DAMGO EC20, Fluo-4 Ca2+ flux; hits give high values | B-score at 10 µM | hit rate 0.42% among 310,000;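 active = B-score of calcium response area above 5 SD of library B-scores, with initial fluorescence ratio within 5 SD of library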
TRPC6 inhibitor = mouse TRPC6 channel inhibitors, primary screen, cell-based, HEK293, membrane potential dye | Short transient receptor potential channel 6 (Mus musculus), Q61143 | ACh-evoked depolarization; hits give low values | B-score at 10 µM | hit rate 1.1% among 310,000;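 active = B-score under library mean minus 3 SD, initial fluorescence not abnormally high, positive integrated signal ratio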;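 note: B-score derived from integrated fluorescence ratio over the kinetic read; more negative B-score means stronger inhibition of depolarization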
TRPC6 activator = mouse TRPC6 channel activators, primary screen, cell-based, HEK293, membrane potential dye | Short transient receptor potential channel 6 (Mus musculus), Q61143 | AID 2550, 2010 | hit rate 0.13% among 310,000 | B-score at 10 µM | HEK293-TRPC6 membrane potential dye fluorescence; hits give high values;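 active = B-score of the integrated fluorescence ratio above library mean plus 3 SD, and starting fluorescence ratio within library mean plus 5 SD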;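 note: higher score means more depolarization so channel activation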
TRPC4 spec 2 = second selectivity test of TRPC6 inhibitors: effect on mouse TRPC4 | HEK293 TRPC4/MOR, membrane potential dye fluorescence; channel activated by saturating DAMGO dose | hit rate 42% among 920 | shares compounds with TRPC6 inhibitor | inhibition, % at 10 µM;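 active = compounds whose fluorescence signal differed from control wells by over 3 SD, either direction, in both duplicate plates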
TRPC4 spec = mouse TRPC4 modulation by TRPC6 hits, confirmation, selectivity assay for TRPC6 inhibitor project, cell-based, HEK293 TRPC4/mu-opioid, membrane potential dye; AID 2777, 2010; shares compounds with TRPC6 inhibitor; membrane potential fluorescence; hit rate 61% among 920; activity change, negative = inhibition, % at 10 µM;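 active = rise or fall in signal beyond 3 SD of buffer-only wells in both replicate plates, either sign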;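 note: integrated kinetic ratio of fluorescence range over baseline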
HEK293 MPD ctr 2-1 = nonspecific membrane potential effects, parental HEK293, confirmation, counter-screen for TRPC6 inhibitor project, cell-based, second counter screen | signal change vs control, % at 10 µM | hit rate 31% among 920 | parental HEK293 membrane potential dye fluorescence; maximal acetylcholine challenge after compound addition | shares compounds with TRPC6 inhibitor | AID 2779, 2010;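 active = membrane potential signal moving either way by over 3 SD of the maximum-effect control, in both duplicate plates, meaning non-specific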
HEK293 MPD ctr-1 = membrane potential modulation in parental HEK293, confirmation, counter-screen for TRPC6 inhibitor project, cell-based; AID 2780, 2010; shares compounds with TRPC6 inhibitor; parental HEK293 membrane potential dye fluorescence; hit rate 60% among 920; membrane potential signal change, % at 10 µM;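 active = membrane potential signal shifting up or down by more than 3 SD of buffer-only wells, on both duplicate plates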
HEK293 MPD ctr-2 = parental HEK293 membrane potential modulation, confirmation, counter-screen for TRPC6 modulator project, cell-based; hit rate 51% among 2,400; membrane potential signal change, % at 10 µM; membrane potential dye fluorescence; shares compounds with TRPC6 inhibitor;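 active = membrane potential signal moves up or down beyond 5 SD from buffer-only wells, on both duplicate plates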
HEK293 MPD ctr 2-2 = second check of TRPC6 modulator effects in parental HEK293 cells. inhibition, % at 10 µM. hit rate 14% among 2,400. membrane potential dye fluorescence; after compound, maximal acetylcholine stimulation. shares compounds with TRPC6 inhibitor;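 active = membrane potential signal drops by more than 5 SD from the mean control signal, in both duplicate plates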
TRPC4/MOR mod = TRPC4 modulation by TRPC6 hit compounds, confirmation, selectivity assay for TRPC6 modulator project, cell-based, HEK293 TRPC4/mu-opioid, membrane potential dye, mouse; shares compounds with TRPC6 inhibitor; membrane potential fluorescence; percent change from control (negative = decrease, positive = increase), % at 10 µM; hit rate 69% among 2,400; AID 488927, 2010;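 active = membrane potential signal moved up or down beyond 5 SD of buffer control wells, in both duplicate plates, actives on both sides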
TRPC4 ctr inh 2 = mouse TRPC4 off-target activity of TRPC6 modulators, second screen. inhibition, % at 10 µM. shares compounds with TRPC6 inhibitor. AID 488928. hit rate 55% among 2,400. HEK293 TRPC4/mu-opioid, membrane potential dye fluorescence; stimulated with maximal-effect DAMGO;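 active = drop in membrane potential signal beyond 5 SD of the control wells in both duplicate plates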;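 note: TRPC4 counter screen for TRPC6 hits run under conditions tuned for TRPC6 not TRPC4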
TRPC6 block conf = mouse TRPC6 channel inhibitors, confirmation, HEK293 cells, membrane potential dye, duplicate. hit rate 43% among 3,300. inhibition, % at 10 µM. AID 488960, 2010. shares compounds with TRPC6 inhibitor. ACh-evoked depolarization;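 active = fluorescence ratio falls more than 5 SD below the full-stimulation control mean, in both duplicate runs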;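 note: integrated fluorescence ratio of peak minus minimum over baseline after agonist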
TRPC6 act conf = mouse TRPC6 channel activators, confirmation, HEK293 cells, membrane potential dye, duplicate; shares compounds with TRPC6 inhibitor; activation, % at 10 µM; hit rate 11% among 2,800; HEK293-TRPC6 membrane potential dye fluorescence, FDSS;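 active = ratio signal rise beyond 5 SD above unstimulated control wells' mean, seen in both duplicate runs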
Of the large screens only hits and unclear results are named; the others gave an inactive call (follow-up assays come after a bar, where shown). This is a sample that favours compounds with a hit; in the whole collection about 2.3% have one here.

COc1ccc(C(=O)O/N=C(\N)Cc2ccc([N+](=O)[O-])cc2)c(OC)c1	none
Cc1ccc(Nc2nc(-c3sc(N)nc3C)cs2)cc1	TRPC6 inhibitor -7.66 | TRPC4 spec 2 inactive | TRPC4 spec -10.9% | HEK293 MPD ctr 2-1 inactive | HEK293 MPD ctr-1 -237.0% | TRPC6 block conf inactive | TRPC6 act conf inactive
CCOC(=O)C1(CCOc2ccccc2)CCN(Cc2ccc(O)c(Cl)c2)CC1	none
CN(C)CCOc1nc(-c2ccccc2)nc2c1oc1ccccc12	TRPC4 agonist 45, TRPC6 inhibitor -8.87 | TRPC4 spec 2 62.0% | TRPC4 spec inactive | HEK293 MPD ctr 2-1 inactive | HEK293 MPD ctr-1 inactive | TRPC6 block conf inactive | TRPC6 act conf inactive
COc1cc(C(=O)Nc2ccc3c(c2)N(C(=O)CCN(C)C)c2ccccc2CC3)cc(OC)c1OC	TRPC6 inhibitor -8.8 | HEK293 MPD ctr-2 inactive | HEK293 MPD ctr 2-2 inactive | TRPC4/MOR mod inactive | TRPC4 ctr inh 2 inactive | TRPC6 block conf 58% | TRPC6 act conf inactive
CC1(C)CN=c2s/c(=C\c3ccc(Cl)cc3)c(=O)n2C1	TRPC4 PAM 16, TRPC6 inhibitor -7.3 | TRPC4 spec 2 54% | TRPC4 spec -10% | HEK293 MPD ctr 2-1 inactive | HEK293 MPD ctr-1 inactive | TRPC6 block conf inactive | TRPC6 act conf inactive
CCOC(=O)c1c(-c2ccccc2)csc1NC(=O)/C(C#N)=C/c1ccc(O)c(OC)c1	TRPC6 activator 35 | HEK293 MPD ctr-2 438% | HEK293 MPD ctr 2-2 inactive | TRPC4/MOR mod 92% | TRPC4 ctr inh 2 inactive | TRPC6 block conf inactive | TRPC6 act conf 129%
CCCCN(C(=O)CNC(=O)c1ccco1)C(C(=O)NC1CCCCC1)c1cccnc1 (configuration not stated)	none
CC(=O)N1CCc2ccc(S(=O)(=O)N3CCN(C)CC3)cc21	TRPC6 inhibitor -5.09 | HEK293 MPD ctr-2 123.0% | HEK293 MPD ctr 2-2 inactive | TRPC4/MOR mod 40.0% | TRPC4 ctr inh 2 inactive | TRPC6 block conf inactive
C=CCc1cc(C=O)cc(OC)c1OCc1c(Cl)cccc1Cl	none
COc1ccc(Cn2c(=N)c(C(=O)NCC3CCCO3)cc3c(=O)n4ccccc4nc32)cc1 (configuration not stated)	TRPC6 inhibitor -6.5 | HEK293 MPD ctr-2 inactive | HEK293 MPD ctr 2-2 inactive | TRPC4/MOR mod -10% | TRPC4 ctr inh 2 36% | TRPC6 block conf 44% | TRPC6 act conf inactive
CN1CCC=C(C(=O)N2c3ccccc3Sc3ccc(Cl)cc32)C1	TRPC6 inhibitor -5.4 | HEK293 MPD ctr-2 118% | HEK293 MPD ctr 2-2 inactive | TRPC4/MOR mod 16% | TRPC4 ctr inh 2 38% | TRPC6 block conf 41%
O=C1CC(c2ccc(Cl)c(Cl)c2)CC(O)=C1C=NCCN1CCNCC1 (configuration not stated)	TRPC6 inhibitor -5.9 | HEK293 MPD ctr-2 inactive | HEK293 MPD ctr 2-2 inactive | TRPC4/MOR mod 9.5% | TRPC4 ctr inh 2 inactive | TRPC6 block conf inactive
Cc1cccc2sc(N(CCCN(C)C)C(=O)c3cc4ccccc4oc3=O)nc12	none
COc1ccc(Nc2nc(-c3ccccc3)nc3ccccc23)c(OC)c1	none
CC1(C)C2CCC(C2)C1C/C=N/NC(N)=S (configuration not stated)	none
CN(C)S(=O)(=O)c1ccc(C(=O)Nc2nnc(-c3ccc4c(c3)CCCC4)o2)cc1	TRPC6 inhibitor -5.6 | HEK293 MPD ctr-2 inactive | HEK293 MPD ctr 2-2 inactive | TRPC4/MOR mod inactive | TRPC4 ctr inh 2 inactive | TRPC6 block conf inactive | TRPC6 act conf inactive
CC[n+]1c(/C=C(\C)SC)sc2ccccc21	TRPC6 inhibitor -10 | HEK293 MPD ctr-2 -262% | HEK293 MPD ctr 2-2 82% | TRPC4/MOR mod -42% | TRPC4 ctr inh 2 58% | TRPC6 block conf 56% | TRPC6 act conf inactive
COCC(C)OC(=O)C(C#N)c1nc2ccccc2nc1N1CCN(Cc2ccccc2)CC1 (configuration not stated)	none
CCn1c2ccc(C)cc2c2nnc(NN)nc21	none
